Experimental data pooled from the literature.
Each line is one published result; the experiments were not run side by side.
Target: Dual specificity mitogen-activated protein kinase kinase 3 (MAP2K3, Homo sapiens, UniProt P46734)
One construct used (P46734 1-347): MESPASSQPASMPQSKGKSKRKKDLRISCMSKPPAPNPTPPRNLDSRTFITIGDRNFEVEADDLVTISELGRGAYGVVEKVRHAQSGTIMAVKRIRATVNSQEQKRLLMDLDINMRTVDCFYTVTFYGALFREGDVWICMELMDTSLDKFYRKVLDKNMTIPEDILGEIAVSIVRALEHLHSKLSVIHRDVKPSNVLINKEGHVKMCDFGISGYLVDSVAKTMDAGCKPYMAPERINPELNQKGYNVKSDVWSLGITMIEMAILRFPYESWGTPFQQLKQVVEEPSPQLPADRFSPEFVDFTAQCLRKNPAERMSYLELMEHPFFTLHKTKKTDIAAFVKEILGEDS

| Compound | observed | method | tested at | remaining binding |
| --- | --- | --- | --- | --- |
| O=C(c1ccc(Nc2nccc(-c3cc4ccccc4s3)n2)cc1)N1CCC(N2CCCC2)CC1 | binding | competition with immobilised ligand | 1 µM | 42% |
| FC(F)(F)c1ccc2c(c1)nc(-c1cccnc1)n2C1CC1 | cell-free assay | competition with immobilised ligand | 1 µM | 100% |
| Nc1ncc2c(n1)-c1c([nH]c3ccc(C#CC4CC4)cc13)CCCC2 | binding | competition with immobilised ligand | 1 µM | 93% |
| Cn1nc(C(F)(F)F)cc1-c1cnc(N2CCc3cc(S(=O)(=O)Nc4c(F)cc(Cl)cc4F)cc(N4CCCC4=O)c32)nc1 | cell-free assay | competition with immobilised ligand | 1 µM | 82% |
| CN(C)c1nccc(-c2cnn3ncccc23)n1 | binding | – | 1 µM | 51% |
| N#CC1(c2ccccn2)CCN(Cc2cc(C(=O)N3CCCC3)c(=O)n3ccccc23)CC1 | cell-free assay | competition with immobilised ligand | 1 µM | 81% |
| COc1ncc2cc3ccccc3nc2c1C#N | cell-free assay | competition with immobilised ligand | 5 µM | 74% |
| FC(F)(F)Oc1cccc(-c2cnc3ccc(-c4ccncc4)nn23)c1 | cell-free assay | competition with immobilised ligand | 5 µM | 35% |
| CNC(=O)[C@@H]1CC[C@@H](n2c(-c3ccc4cnccc4c3)nc3ccc(C(=O)NCc4cccc(C(N)=O)c4)cc32)C1 | binding | competition with immobilised ligand | 1 µM | 98% |
| CO[C@@H](C)c1c(Nc2ccc([C@@H](N(C)C(=O)C3CCS(=O)(=O)CC3)C(F)(F)F)cc2)cnc2cc(Cl)nn12 | cell-free assay | competition with immobilised ligand | 1 µM | 90% |
| C[C@@H](c1ccc(-n2cnc3c(N)ncnc32)cc1)N1CCc2nn(C)c(Cc3ccccc3)c2C1=O | binding | competition with immobilised ligand | 0.1 µM | 63% |
| O=C(Nc1c[nH]nc1C(=O)NC1CCNCC1)c1cc(F)cc(F)c1 | binding | competition with immobilised ligand | 1 µM | 100% |
| CN(CCCC(F)(F)F)c1nccc(-c2cnn3ncccc23)n1 | binding | – | 1 µM | 99% |
| O=C(c1ccc(Nc2ncc(Cl)c(-c3ccc(Cl)s3)n2)cc1)N1CCC(N2CCCC2)CC1 | binding | competition with immobilised ligand | 1 µM | 15% |
| Cc1cnn2ncc(-c3ccnc(N(C)C)n3)c2c1 | binding | – | 1 µM | 83% |
| c1ccc(N2CCN(Cc3nc4ccccc4[nH]3)CC2)nc1 | binding | competition with immobilised ligand | 1 µM | 96% |
| CN(c1nccc(-c2cnn3ncccc23)n1)C1CC1 | binding | – | 1 µM | 93% |
| CCN1CCN(Cc2ccc(C(=O)Nc3ccc(C)c(Oc4ccc5c(c4)CC(=O)N5)c3)cc2C(F)(F)F)CC1 | binding | competition with immobilised ligand | 1 µM | 100% |
| COc1ccnn2ncc(-c3ccnc(N(C)C)n3)c12 | binding | – | 1 µM | 71% |
| C[C@H](NC(=O)c1cnc2n1[C@](C)(Cc1ccc(C#N)cc1)C(=O)N2c1cc(Cl)c(F)c(Cl)c1)C(=O)NC1(c2ccccn2)CC1 | cell-free assay | competition with immobilised ligand | 1 µM | 80% |
| N[C@H]1CCN(c2nccc(-c3cnn4ncccc34)n2)C1 | binding | – | 1 µM | 67% |
| Cc1cnc(Nc2ccc(C(=O)N3CCC(N4CCCC4)CC3)cc2)nc1-c1cc2ccccc2s1 | binding | competition with immobilised ligand | 1 µM | 42% |
